# CHOP inh: inhibitors of CHOP induction in ER stress response; CHO-K1 CHOP-promoter luciferase, tunicamycin-induced, 15-18 h; inhibition, % at 10 µM; hit rate 3.8% among 220,000;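 active means compounds that reduced the stress-induced luciferase reporter signal by more than about 70% of percent inhibition, limit read from the data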;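 further: 0% = tunicamycin plus vehicle and 100% = wells without tunicamycin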
# UPR CHOP act: activators of apoptotic arm of unfolded protein response (CHOP); CHO-CHOP luciferase reporter, UPR activation, luminescence; percent of tunicamycin response over DMSO baseline; activation, % at 10 µM; hit rate 0.34% among 330,000;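 active means at 10 µM dose, activation of 40% or more, normalized to positive control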;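 further: 100% = tunicamycin at 10 µg/mL and 0% = DMSO alone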
#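 Test system: CHO CHOP reporter cells. Input: 500 CHO-CHOP cells per well. Medium: F12 with 10% FBS. Technique: luciferase luminescence. Measure: percent activation relative to tunicamycin control. Dosing: 10 µM compound, 0.5% DMSO. Timing: 16-18 h cell attachment, then 6 h compound exposure, 37 °C.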
# B2AR ag: agonists of human beta-2 adrenergic receptor inducing internalization; P07550; Am2.2-beta2AR cells, FAP receptor internalization, flow cytometry; response, % (concentration not given with the values); hit rate 0.43% among 340,000; AID 504454;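 active means response above a set limit, near 3 SD of response in nonfluorescent compounds, cut at about 42% in these data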
# XBP1 UPR activ: activators of adaptive arm of unfolded protein response (XBP1). CHO-XBP1 luciferase reporter, IRE1-XBP1 UPR activation, luminescence; percent of tunicamycin response, DMSO as zero. activation, % at 20 µM. hit rate 0.33% among 330,000;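 active means versus positive control, 20 µM dose yields 30% or more activation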;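 further: 100% = tunicamycin at 10 µg/mL and 0% = DMSO only wells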
#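 Material: IRE1-XBP1 luciferase reporter CHO line / Quantity: one thousand reporter cells per well / Buffer or medium: F12 with 10% serum / Compound: 20 µM single concentration, DMSO 1% / Times: 6 h treatment, 37 °C / Detection: Steady-Glo luciferase glow luminescence, 10 min after reagent addition / Benchmarks: tunicamycin high, DMSO low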
# VLA-4 inh: inhibition in a human VLA-4 binding assay; VLA-4 expressing cells, ligand binding flow cytometry; inhibition, % (about 7 µM as worked out from the volumes in the protocol); hit rate 0.2% among 330,000; AID 2557; in the data active means inhibition above about 50%
# Target sequence (P13612 whole entry, looked up): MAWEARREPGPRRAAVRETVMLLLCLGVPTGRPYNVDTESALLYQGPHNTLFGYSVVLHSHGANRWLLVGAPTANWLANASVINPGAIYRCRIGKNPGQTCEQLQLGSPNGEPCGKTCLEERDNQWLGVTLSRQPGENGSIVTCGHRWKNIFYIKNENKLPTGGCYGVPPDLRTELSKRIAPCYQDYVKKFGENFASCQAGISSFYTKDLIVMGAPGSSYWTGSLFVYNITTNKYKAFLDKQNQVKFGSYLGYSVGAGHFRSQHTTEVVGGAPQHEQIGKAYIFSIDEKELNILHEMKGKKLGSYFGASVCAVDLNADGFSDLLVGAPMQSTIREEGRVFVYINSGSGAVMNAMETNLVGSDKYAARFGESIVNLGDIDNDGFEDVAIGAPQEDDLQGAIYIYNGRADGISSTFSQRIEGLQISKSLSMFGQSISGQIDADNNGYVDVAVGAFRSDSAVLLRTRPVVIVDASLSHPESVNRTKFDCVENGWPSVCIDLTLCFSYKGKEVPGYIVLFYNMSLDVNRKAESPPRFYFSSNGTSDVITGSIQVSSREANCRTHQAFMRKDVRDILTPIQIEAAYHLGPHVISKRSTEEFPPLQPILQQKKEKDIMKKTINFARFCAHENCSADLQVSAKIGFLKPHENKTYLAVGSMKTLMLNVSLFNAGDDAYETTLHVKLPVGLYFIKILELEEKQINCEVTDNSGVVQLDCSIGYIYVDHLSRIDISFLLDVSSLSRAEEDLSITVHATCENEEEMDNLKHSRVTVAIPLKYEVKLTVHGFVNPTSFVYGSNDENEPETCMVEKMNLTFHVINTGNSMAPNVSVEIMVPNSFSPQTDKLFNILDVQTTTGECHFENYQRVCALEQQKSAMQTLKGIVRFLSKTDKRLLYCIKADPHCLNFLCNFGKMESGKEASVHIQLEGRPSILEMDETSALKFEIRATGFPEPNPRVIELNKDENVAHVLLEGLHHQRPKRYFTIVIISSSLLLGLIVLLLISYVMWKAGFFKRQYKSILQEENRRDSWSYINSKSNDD
# VLA-4 allo CP: confirmation of allosteric modulators of human VLA-4 integrin | shares compounds with VLA-4 inh | hit rate 2% among 1,300 | U937 cells, HUTS-21 LIBS mAb binding, flow cytometry; LDV ligand present at threefold Kd | inhibition, % at 6.7 µM | AID 2813; in the data active means inhibition above about 40%;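 further: 0% = ligand without compound and 100% = no ligand background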
# The depositor's hits bear a star; · = not tested or not shown; ! = not confirmed by another sample. This is one part of a sample in which hits are shown more often than they occur.
SMILES,CHOP inh,UPR CHOP act,B2AR ag,XBP1 UPR activ,VLA-4 inh,VLA-4 allo CP
CCOc1ccc(-c2nnc3ccc(SCC(=O)N4CCCCC4)nn23)cc1,·,0.1,-33.4,-5.4,18.4,-1.4
N#CCCN(C(=O)COC(=O)CCc1nc2ccccc2c(=O)[nH]1)c1ccccc1F,·,-0.3,-1.2,-1.8,51.3*,2.0
O=c1cc(C(F)(F)F)nc(-n2[nH]c3c(c2=O)CCCC3)[nH]1,14.6,-0.5,-1.2,-1.0,49.7*,-4.9
O=C(CCN1C(=O)/C(=C/c2ccc(Cl)cc2)SC1=S)Nc1cccnc1,·,-0.4,4.2,-0.7,-12.7,·
COc1ccc(CC(=O)NNC(=O)CSc2ccc(C)cc2)cc1,11.9,-1.1,-4.3,-1.7,53.1*,3.7
COc1cc(C)nc(NS(=O)(=O)c2ccccc2Cl)n1,·,1.9,7.3,-4.5,5.3,-0.8
O=C(O)c1cc(N2N=C(C(F)(F)F)/C(=C/C=C/c3ccco3)C2=O)ccc1Cl,24.1,·,1.8,·,·,·
COc1cc2c(cc1NC(=O)c1ccc(C(C)(C)C)cc1)CCCC2,0.5,-1.3,4.9,-1.8,81.9*,14.6
Cc1cccc(-c2cc3c(nn2)-c2ccccc2C3=O)c1,28.1,-0.2,1.7,0.4,-4.7,·
CC(C)(C)OC(=O)N/N=C/c1ccc(Br)cc1,-0.8,4.7,-31.8,2.9,49.6*,0.0
Cc1ccc(C(=O)N/N=c2\sc3ccccc3n2C)cc1,18.4,0.5,-2.8,-1.9,49.4,-6.9
Cc1ccsc1/C=C/C1=Cc2c(sc(NC(=O)CSc3n[nH]c(N)n3)c2C#N)C(C)(C)C1,-26.8,1.2,9.5,1.4,-38.7,·
CCOc1ccc(S(=O)(=O)Nc2cc(OC)ccc2OC)cc1,·,-1.6,21.5,9.3,53.1*,56.5*
Cc1ccc(C(C(=O)NC2CCCC2)N(CCCO)C(=O)Cn2nnc(-c3ccc(C)o3)n2)cc1 (stereo unspecified),·,1.6,10.0,5.6,0.3,·
Cc1ccc(C)c(N2CCN(C(=O)c3ccc4nc(N5CCOCC5)sc4c3)CC2)c1,·,1.6,-2.9,-1.9,4.3,-0.8
O=C(CSc1nnc(Cc2cc(=O)[nH]c(=O)[nH]2)n1-c1ccccc1)N1CCCC1,16.1,0.0,-1.2,-2.6,-1.1,1.3
Cc1cc(CN(C)C(=O)c2ccc3nc(Cc4ccccc4F)oc3c2)on1,·,8.0,-6.7,-5.1,-5.2,·
CCCN1CCN(CCCNC(=O)c2ccc3nc(N4CCC(C)CC4)sc3c2)CC1,·,-2.8,0.6,-5.1,9.6,-2.2
Cc1ccc(C)c(OCc2cc(C(=O)N3CCOCC3)no2)c1,·,18.8,4.1,-6.8,-1.5,·
CCCNC(=O)CN(C1CCCCC1)S(C)(=O)=O,-17.9,-0.8,-2.7,4.0,91.0*,9.0
Cc1c(C(=O)OCC(=O)N(C)C2CCS(=O)(=O)C2)oc2ccc(Br)cc12 (stereo unspecified),9.4,0.0,8.6,0.2,0.6,·
O=C(COc1ccccc1)Nc1ccc(S(=O)(=O)N2CCCCCC2)cc1,32.1,4.1,6.0,1.8,7.7,·
CCN(C[C@H]1N[C@@](Cc2ccccc2)(C(=O)OC)[C@H]2C(=O)N(Cc3ccccc3)C(=O)[C@@H]12)S(=O)(=O)c1ccc(-c2ccccc2)cc1,·,1.2,-6.9,-4.6,-27.4,-4.8
Oc1ccc(C[C@H]2CNC(=S)N2CCc2cc(C(F)(F)F)cc(C(F)(F)F)c2)cc1,27.0,1.1,11.0,0.2,·,·
Cc1ccccc1Oc1ccc(NC(=O)C2CC=CCC2C(=O)O)cc1 (stereo unspecified),19.7,-0.7,-2.6,0.1,53.7*,4.5
SMILES,CHOP inh,UPR CHOP act,B2AR ag,XBP1 UPR activ,VLA-4 inh,VLA-4 allo CP
O=C(Nc1ccc2c(c1)CCC2)c1ccc(F)cc1,41.9,3.8,-1.4,-3.2,18.3,·
CCN(C(=O)COC(=O)CCC(=O)c1cccs1)c1ccccc1,·,4.2,-1.2,1.9,8.2,·
CCOC(=O)CCN1C(=O)c2ccccc2Sc2ncccc21,·,0.0,-2.5,-6.0,7.5,·
O=C(NCCc1ccccc1)c1ccc2nc(N3CCOCC3)sc2c1,·,1.7,-6.5,-0.9,-18.3,10.4
Cc1ccc(C(C(=O)NCCc2ccccc2)N(C(=O)c2csnn2)C2CC2)o1 (stereo unspecified),-14.3,0.1,19.2,1.2,54.4*,6.4
CSc1ccccc1C(=O)N1CCC(n2nccc2NC(=O)C(C)(C)C)CC1,·,1.0,0.9,-2.8,7.0,·
COc1cccc(CSCC(=O)NCCc2ccccc2)c1OC,·,-0.5,-5.6,1.4,13.1,·
Clc1ccc(CONc2ncnc3nonc23)c(Cl)c1,60.3,-2.3,6.1,-1.5,14.8,·
COc1ccccc1NC(=O)c1c(C)oc2c1CCCC2,47.8,-2.4,-9.5,-1.8,92.7*,3.7
COc1ccccc1-c1nc2ccc(Cl)cc2c(=O)n1O,·,-1.3,0.1,-2.0,42.2,-5.3
COc1ccc(N(CC(=O)Nc2cc(C)ccc2C)S(=O)(=O)c2c(C)[nH]c(=O)[nH]c2=O)cc1,·,-0.4,-3.3,-3.8,-3.8,-1.1
Cn1cc(C(C[N+](=O)[O-])c2ccccc2)c2ccccc21 (stereo unspecified),·,-0.4,3.5,-2.3,26.7,·
CC(=NNC(=O)c1ccncc1)c1ccccc1Cl,·,·,-1.4,·,·,·
COc1cccc(C2CC(=O)Nc3cc(OC)c(OC)cc32)c1 (stereo unspecified),·,0.6,4.1,-6.5,4.2,0.7
C=C(C)CN(CC)C(=O)CN1C(=O)NC(C)(c2ccc3ccccc3c2)C1=O (stereo unspecified),·,-0.3,-5.3,0.0,50.1*,-12.6
O=C(Nc1ccc(F)cc1)C1CCN(C(=O)c2ccc(F)cc2)CC1,·,0.1,-1.0,-2.2,2.9,0.0
COC(=O)[C@]1(Cc2ccccc2)N[C@H](CN(C)S(=O)(=O)c2ccc(-c3ccccc3)cc2)[C@@H]2C(=O)N(Cc3ccccc3)C(=O)[C@@H]21,·,-0.8,-0.1,2.0,-10.8,-2.1
CC(CCc1ccccc1)NC(=O)c1ccc2nc(N3CCOCC3)sc2c1 (stereo unspecified),-4.1,-1.0,-0.3,-3.6,9.0,·
O=C(c1ccc2nc(N3CCCCC3)sc2c1)N1CCN(c2ccccn2)CC1,·,3.4,-13.4,-1.1,49.2,7.7
COc1ccc(-c2csc(Nc3ncccc3C)n2)cc1,-14.7,3.7,2.2,5.2,92.2*,-0.9
O=C(NCCc1ccc(F)cc1)C1CCN(C(=O)Nc2ccccc2)CC1,·,-2.7,1.5,-3.1,58.2*,-0.1
CC(=O)c1ccc(S(=O)(=O)NCCC(=O)NC2CCN(Cc3ccccc3)CC2)cc1,·,-1.2,-0.8,-2.9,1.8,·
CCn1cc(C(=O)O)c(=O)c2ccc(Cc3ccccc3)nc21,8.9,·,·,·,·,·
Cc1nc(CC(=O)NNS(=O)(=O)c2cccc(Cl)c2Cl)cs1,·,1.4,-5.0,-2.1,4.7,·

# Assay outcomes (PubChem BioAssay)
